Experimental data: ChEMBL document CHEMBL1153713, “Effect of chirality of small molecule organofluorine inhibitors of amyloid self-assembly on inhibitor potency” (Bioorg Med Chem Lett, 2009)
The source made the active and inactive calls. No cut-off for these calls is given here.

Assays:
[1] = Inhibition of amyloid beta (1 to 40) after 140 hrs by thioflavin-T assay
Summary of the method: (§1)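 Synthetic Aβ1-40 dissolved in 100 mM NaOH (40 mg/ml), diluted to 100 μM final in 10 mM HEPES, 100 mM NaCl, 0.02% NaN3, pH 7.4; inhibitor added from DMSO at inhibitor/Aβ = 10. Incubated at 37°C, 77 rpm shaking, up to 140 h. Aliquots into 5 μM ThT in glycine-NaOH pH 8.5; ex 430/em 484 nm, 0 h background subtracted, normalized to inhibitor-free control.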

[2] = Inhibition of amyloid beta (1 to 40) after 94 hrs by thioflavin-T assay relative to control; summary of the method: as §1
[3] = Inhibition of amyloid beta (1 to 40) fibrillation by atomic force microscopy relative to control; conditions: concentration not given here
Summary of the method: (§2)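 Aβ1-40 (100 μM in HEPES/NaCl/NaN3, pH 7.4) incubated with inhibitor (DMSO stock, 10:1 inhibitor:peptide) at 37°C with gentle shaking. Aliquots diluted in the same HEPES buffer, 2-5 μL spotted on freshly cleaved mica. Imaged by non-contact AFM over 10 μm2 scans and compared with inhibitor-free control.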

[4] = Inhibition of amyloid beta (1 to 40) fibrillation by atomic force microscopy; summary of the method: as §2

Activity [1]	Activity [2]	inhibition [3]	Activity [4]	SMILES
Active	Active	60%	Active	CCOC(=O)[C@](O)(c1c[nH]c2ccc(Cl)cc12)C(F)(F)F
Active	Active		Active	CCOC(=O)[C@@](O)(c1c[nH]c2ccc(Br)cc12)C(F)(F)F
Active	Active	60%	Active	CCOC(=O)[C@](O)(c1c[nH]c2ccc(Br)cc12)C(F)(F)F
Active	Active	60%	Active	CCOC(=O)[C@@](O)(c1c[nH]c2ccc(Cl)cc12)C(F)(F)F

SMILES	Activity [1]	Activity [2]	inhibition [3]	Activity [4]
CCOC(=O)[C@](O)(c1c[nH]c2ccc(I)cc12)C(F)(F)F	Active	Active		Active
CCOC(=O)[C@@](O)(c1c[nH]c2ccc(I)cc12)C(F)(F)F	Active	Active		Active
